Rows were chosen to be rich in hits. Some 2.3% of all compounds tested hit in one or more screens of this group.
TRPC4 act = opens the mouse TRPC4 cation channel; Q9QUQ5; HEK293 TRPC4beta/mu-opioid, Fluo4 calcium fluorescence; hits give high values; B-score at 10 µM; actives 0.49% (n = 310,000); AID 2237;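 active means B-score above 5 SD of library B-scores, and initial fluorescence ratio not above library mean plus 5 SD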;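 further: positive B-score marks a calcium rise read as TRPC4 activation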
Target sequence (Q9QUQ5 whole entry, looked up): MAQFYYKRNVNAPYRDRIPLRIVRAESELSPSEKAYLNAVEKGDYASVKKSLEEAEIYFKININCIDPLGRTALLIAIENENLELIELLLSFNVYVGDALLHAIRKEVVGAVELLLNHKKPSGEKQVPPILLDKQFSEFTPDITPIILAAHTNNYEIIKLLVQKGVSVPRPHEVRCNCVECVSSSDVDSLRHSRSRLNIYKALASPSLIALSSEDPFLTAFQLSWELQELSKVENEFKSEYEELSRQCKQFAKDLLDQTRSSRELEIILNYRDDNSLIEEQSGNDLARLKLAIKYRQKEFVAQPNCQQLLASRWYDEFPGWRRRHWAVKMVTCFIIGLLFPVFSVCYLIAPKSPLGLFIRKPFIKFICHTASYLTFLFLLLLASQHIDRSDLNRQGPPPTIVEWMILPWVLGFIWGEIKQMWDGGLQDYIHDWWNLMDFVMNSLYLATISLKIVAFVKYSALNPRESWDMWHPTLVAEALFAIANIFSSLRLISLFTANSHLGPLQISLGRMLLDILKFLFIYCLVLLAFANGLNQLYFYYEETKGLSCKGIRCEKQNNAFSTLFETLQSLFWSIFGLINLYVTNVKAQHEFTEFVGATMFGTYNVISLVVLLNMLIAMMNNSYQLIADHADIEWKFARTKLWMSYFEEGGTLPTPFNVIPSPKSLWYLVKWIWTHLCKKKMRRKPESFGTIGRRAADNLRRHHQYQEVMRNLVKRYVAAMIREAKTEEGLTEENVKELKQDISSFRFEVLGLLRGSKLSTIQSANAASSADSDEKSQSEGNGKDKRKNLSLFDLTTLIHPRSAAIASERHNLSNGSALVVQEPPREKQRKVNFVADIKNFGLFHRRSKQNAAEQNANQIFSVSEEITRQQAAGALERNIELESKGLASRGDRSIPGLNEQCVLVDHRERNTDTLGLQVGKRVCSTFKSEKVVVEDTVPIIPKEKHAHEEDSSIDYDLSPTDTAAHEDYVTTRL
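Assay system: HEK293 stable line with TRPC4beta plus mu-opioid receptor. Times: dye 45 min RT, read 110 s. Measured by: kinetic Fluo4 calcium fluorescence. Measure: B score of integrated ratio. Controls: assay buffer as low control, maximal DAMGO as high control.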
TRPC6 act = activates the mouse TRPC6 cation channel; HEK293-TRPC6 membrane potential dye fluorescence; hits give high values; AID 2550; B-score at 10 µM; actives 0.13% (n = 310,000); Q61143;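 active means B-score of the integrated fluorescence ratio above library mean plus 3 SD, and starting fluorescence ratio within library mean plus 5 SD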;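 further: higher score means more depolarization so channel activation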
TRPC4 PAM = allosterically enhances the mouse TRPC4 cation channel. HEK293 TRPC4beta/mu-opioid, DAMGO EC20, Fluo-4 Ca2+ flux; hits give high values. B-score at 10 µM. actives 0.42% (n = 310,000). AID 2227;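 active means B-score of calcium response area above 5 SD of library B-scores, with initial fluorescence ratio within 5 SD of library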;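 further: B-score of integrated fluorescence ratio over time as area under calcium response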
TRPC4 block = blocks the mouse TRPC4 cation channel; Q9QUQ5; HEK293 TRPC4beta/mu-opioid, DAMGO-evoked Fluo4 calcium flux; hits give low values; B-score at 10 µM; actives 0.39% (n = 300,000); AID 2247;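 active means B-score over 3 SD under the library average, no early fluorescence shift, positive overall ratio signal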
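Assay system: HEK293 cells with stable TRPC4beta plus mu-opioid receptor expression. Dosing: single dose. Measured by: Fluo4 Ca2+ flux fluorescence. Also added: DAMGO in two steps, submaximal then maximal. Read-out: B score from integrated Fluo4 fluorescence ratio.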
TRPC6 inh = mouse TRPC6 channel inhibition | Q61143 | HEK293-TRPC6, membrane potential dye, ACh-evoked depolarization; hits give low values | B-score at 10 µM | actives 1.1% (n = 310,000) | AID 2553;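 active means B-score under library mean minus 3 SD, initial fluorescence not abnormally high, positive integrated signal ratio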;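 further: B-score derived from integrated fluorescence ratio over the kinetic read; more negative B-score means stronger inhibition of depolarization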
TRPC4 sel inh 2 = second check of whether TRPC6 inhibitors also affect mouse TRPC4. shares compounds with TRPC6 inh. HEK293 TRPC4/MOR, membrane potential dye fluorescence; channel activated by saturating DAMGO dose. inhibition, % at 10 µM. actives 42% (n = 920);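 active means compounds whose fluorescence signal differed from control wells by over 3 SD, either direction, in both duplicate plates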
TRPC4 spec = tests whether TRPC6 inhibitors also affect mouse TRPC4; activity change, negative = inhibition, % at 10 µM; AID 2777; actives 61% (n = 920); shares compounds with TRPC6 inh; HEK293 TRPC4/mu-opioid, membrane potential fluorescence;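 active means rise or fall in signal beyond 3 SD of buffer-only wells in both replicate plates, either sign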;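 further: integrated kinetic ratio of fluorescence range over baseline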
HEK293 MPD ctr 2-1 = second counter-screen for TRPC6 inhibitors: parental HEK293 cells; parental HEK293 membrane potential dye fluorescence; maximal acetylcholine challenge after compound addition; shares compounds with TRPC6 inh; actives 31% (n = 920); signal change vs control, % at 10 µM;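 active means membrane potential signal moving either way by over 3 SD of the maximum-effect control, in both duplicate plates, meaning non-specific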
HEK293 MPD ctr-1 = counter-screen for TRPC6 inhibitors: effect in parental HEK293 cells | shares compounds with TRPC6 inh | parental HEK293 membrane potential dye fluorescence | membrane potential signal change, % at 10 µM | actives 60% (n = 920) | AID 2780;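 active means membrane potential signal shifting up or down by more than 3 SD of buffer-only wells, on both duplicate plates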
HEK293 MPD ctr-2 = checks TRPC6 modulator effects in parental HEK293 cells. shares compounds with TRPC6 inh. membrane potential dye fluorescence. membrane potential signal change, % at 10 µM. actives 51% (n = 2,400). AID 488924;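 active means membrane potential signal moves up or down beyond 5 SD from buffer-only wells, on both duplicate plates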
HEK293 MPD ctr 2-2 = second check of TRPC6 modulator effects in parental HEK293 cells. shares compounds with TRPC6 inh. membrane potential dye fluorescence; after compound, maximal acetylcholine stimulation. inhibition, % at 10 µM. actives 14% (n = 2,400);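 active means membrane potential signal drops by more than 5 SD from the mean control signal, in both duplicate plates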;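 further: plate controls were acetylcholine ECmax control wells for no effect and buffer only wells for full effect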
TRPC4 ctr mod = mouse TRPC4 off-target activity of TRPC6 modulators; shares compounds with TRPC6 inh; actives 69% (n = 2,400); HEK293 TRPC4/mu-opioid, membrane potential fluorescence; percent change from control (negative = decrease, positive = increase), % at 10 µM;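 active means membrane potential signal moved up or down beyond 5 SD of buffer control wells, in both duplicate plates, actives on both sides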;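 further: plate controls were assay buffer wells for no effect and DAMGO maximal-effect wells for full effect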
TRPC4 ctr inh 2 = mouse TRPC4 off-target activity of TRPC6 modulators, second screen; shares compounds with TRPC6 inh; HEK293 TRPC4/mu-opioid, membrane potential dye fluorescence; stimulated with maximal-effect DAMGO; inhibition, % at 10 µM; actives 55% (n = 2,400); AID 488928;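 active means drop in membrane potential signal beyond 5 SD of the control wells in both duplicate plates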;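 further: TRPC4 counter screen for TRPC6 hits run under conditions tuned for TRPC6 not TRPC4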
TRPC6 block conf = confirmation of mouse TRPC6 inhibitors | shares compounds with TRPC6 inh | HEK293-TRPC6, membrane potential dye, ACh-evoked depolarization | inhibition, % at 10 µM | actives 43% (n = 3,300) | AID 488960;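 active means fluorescence ratio falls more than 5 SD below the full-stimulation control mean, in both duplicate runs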;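 further: integrated fluorescence ratio of peak minus minimum over baseline after agonist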
TRPC6 act conf = mouse TRPC6 activator confirmation. shares compounds with TRPC6 inh. HEK293-TRPC6 membrane potential dye fluorescence, FDSS. activation, % at 10 µM. actives 11% (n = 2,800);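 active means ratio signal rise beyond 5 SD above unstimulated control wells' mean, seen in both duplicate runs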;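 further: plate controls were buffer EC0 wells for no effect and acetylcholine ECmax response for full effect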
Starred values were filed as active, the others as inactive; i = inactive; x = no result shown; ! = not confirmed by another sample.

SMILES	TRPC4 act	TRPC6 act	TRPC4 PAM	TRPC4 block	TRPC6 inh	HEK293 MPD ctr-2	HEK293 MPD ctr 2-2	TRPC4 ctr mod	TRPC4 ctr inh 2	TRPC6 block conf	TRPC6 act conf	others
O=C(c1ccc(N2CCOCC2)cc1[N+](=O)[O-])N1CCOCC1	i	i	i	i	i	x	x	x	x	x	x
CCOC(=O)c1cn(C2CC2)c2c(F)c(NCCCN(C)C)c(F)cc2c1=O	i	i	i	i	-7.4*	x	x	x	x	67%*	i	TRPC4 sel inh 2=i;TRPC4 spec=-23%*;HEK293 MPD ctr 2-1=0.0%*;HEK293 MPD ctr-1=-436%*
NCCCCCc1nnc(SCc2cccc(Cl)c2)o1	i	i	i	i	-6.8*	x	x	x	x	i	i	TRPC4 sel inh 2=i;TRPC4 spec=-0.3%*;HEK293 MPD ctr 2-1=i;HEK293 MPD ctr-1=0.8%*
CCOc1cc(/C=N/NC(=O)CN2CCCCC2)ccc1OCc1ccc(Cl)cc1	i	i	i	i	i	x	x	x	x	x	x
Cc1cccn2c(=O)c3cc(C(=O)NC4CCCCC4)c(=N)n(Cc4ccc(F)cc4)c3nc12	i	i	i	i	i	x	x	x	x	x	x
O=C(c1cccc(S(=O)(=O)N2CCCC2)c1)N1CCN(c2ccccc2)CC1	i	i	i	x	i	x	x	x	x	x	x
O=C(CC1C(=O)NCCN1C(=O)Nc1ccc(C(F)(F)F)cc1)Nc1ccc(F)cc1 (stereo not given)	i	i	i	i	-5*	-106%*	i	-18%*	45%*	i	i
CC(=O)Nc1ccc(/C=N/Nc2nc3ccccc3[nH]2)cc1	i	i	i	i	i	x	x	x	x	x	x
CCOC(Cn1ccc(=O)[nH]c1=O)OCC	i	i	i	i	i	x	x	x	x	x	x
COc1cc(/C=C2/CC/C(=C/c3ccc(O)c(OC)c3)C2=O)ccc1O	43*	14*	i	i	i	451%*	149%*	100%*	i	i	97%*
COc1ccc(-c2nc(NCCCN(C)C)c3ccccc3n2)cc1	i	i	i	i	-6.7*	x	x	x	x	85%*	i	TRPC4 sel inh 2=55%*;TRPC4 spec=-32%*;HEK293 MPD ctr 2-1=i;HEK293 MPD ctr-1=-387%*
Cc1cccc(C)c1Nc1c(-c2ccc(N3CCOCC3)cc2)nc2ncccn12	i	i	i	i	-8*	-123%*	56%*	-28%*	97%*	76%*	i
CCOC(=O)C1=C(CCl)NC(=O)NC1c1ccc2c(c1)OCO2 (stereo not given)	i	i	i	i	i	x	x	x	x	x	x
O=C(NCc1ccccc1)C1=C[C@@H](c2ccc(Br)cc2)C[C@@H](OCc2ccc(CO)cc2)O1	i	i	i	i	i	x	x	x	x	x	x
CCOc1ccc(-n2c(-c3ccc(Cl)cc3)c[n+]3c2SCC3)cc1	i	i	i	-6*	-7.3*	-71%*	80%*	i	36%*	42%*	i
O=C(NCc1ccc2c(c1)OCO2)c1ccc(NC(=O)C2CCCO2)cc1 (stereo not given)	i	i	i	i	i	x	x	x	x	x	x
Cc1ccc(S(=O)(=O)N2CCOC23CCN(C(=O)C(=O)NCCC(C)C)CC3)cc1	i	i	i	i	i	x	x	x	x	x	x
CCn1c(CNC(=O)c2cccs2)n[nH]c1=S	i	i	i	i	i	x	x	x	x	x	x
Cc1cccc(-c2nc(NCCCN3CCOCC3)c3ccccc3n2)c1	i	i	i	i	-9.6*	x	x	x	x	79%*	i	TRPC4 sel inh 2=38%*;TRPC4 spec=-21%*;HEK293 MPD ctr 2-1=i;HEK293 MPD ctr-1=-284%*
Cc1cc(NCc2ccccc2)c2ccccc2n1	i	i	i	i	i	x	x	x	x	x	x
CSc1nc(-c2ccc(Cl)cc2Cl)[nH]c(=O)c1C#N	i	13*	i	i	i	i	i	12%*	i	i	i
COc1cccc(OCC(O)CN2CCC(CN3C(=O)c4cccc5cccc(c45)C3=O)CC2)c1 (stereo not given)	i	i	i	i	-10*	x	x	x	x	i	i	TRPC4 sel inh 2=62%*;TRPC4 spec=-14%*;HEK293 MPD ctr 2-1=i;HEK293 MPD ctr-1=-138%*
CN(C(=O)CSc1ncnc2scc(-c3ccccc3)c12)C1CCS(=O)(=O)C1 (stereo not given)	i	i	i	i	i	x	x	x	x	x	x
CCC(C)(C)NC(=O)C(c1ccccc1)N(Cc1cccs1)C(=O)Cn1nnc2ccccc21 (stereo not given)	i	15*	i	i	i	119%*	i	34%*	i	i	44%*
CCOC(=O)N1CCC(N2Cc3cccc(C(=O)Nc4cccc(F)c4)c3C2=O)CC1	i	i	i	i	-9.2*	x	x	x	x	90%*	i	TRPC4 sel inh 2=i;TRPC4 spec=i;HEK293 MPD ctr 2-1=-12%*;HEK293 MPD ctr-1=i
Brc1cc2c(cc1/C=N/Nc1nc(N3CCOCC3)nc(N3CCOCC3)n1)OCO2	i	i	i	i	i	x	x	x	x	x	x
O=C1c2oc3ccc(F)cc3c(=O)c2C(c2ccccc2)N1CC1CCCO1 (stereo not given)	i	i	i	i	i	x	x	x	x	x	x
Nc1c2ccccc2nc2ccccc12	i	i	i	i	-10*	x	x	x	x	66%*!	i	TRPC4 sel inh 2=43%*;TRPC4 spec=-37%*;HEK293 MPD ctr 2-1=32%*;HEK293 MPD ctr-1=-420%*
CCOC(=O)c1cnc2c(C(F)(F)F)cccc2c1NCCCN1CCOCC1	i	i	i	i	-7.2*	-185%*	i	-34%*	52%*	i	i
